Data reported in ChEMBL document CHEMBL2417474, “Synthesis, antiproliferative and anti-inflammatory activities of some novel 6-aryl-2-(p-(methanesulfonyl)phenyl)-4,5-dihydropyridazi-3(2H)-ones” (Eur J Med Chem, 2013).

Experiments:
Assay type in all cases: functional
SR = experiment: Growth inhibition of human SR cells assessed as cell growth at 10 uM after 48 hrs by sulforhodamine B assay; conditions: read-out: Activity
In short: (§1)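 Single-dose NCI screen. Tumor lines were cultured in medium with 5% fetal calf serum and 2 mM L-glutamine, preincubated 24 h, then given compound in DMSO. After 48 h continuous exposure, cell growth was estimated by sulforhodamine B protein assay.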

KM12 = experiment: Growth inhibition of human KM12 cells assessed as cell growth at 10 uM after 48 hrs by sulforhodamine B assay; conditions: KM12, 48 h, read-out: Activity
NCI-H23 [1] = experiment: Growth inhibition of human NCI-H23 cells after 48 hrs by sulforhodamine B assay; conditions: NCI-H23, 48 h
In short: (§2)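 NCI 60-cell-line panel. Cells were grown in medium with 5% fetal calf serum and 2 mM L-glutamine, then preincubated 24 h in plates. Compounds were added from DMSO at five 10-fold concentrations from 100 to 0.01 µM and left on cells continuously for 48 h. Cell growth was read by sulforhodamine B protein stain. GI50 is the concentration that halves net protein increase relative to control cells.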

T47D [2] = experiment: Growth inhibition of human T47D cells after 48 hrs by sulforhodamine B assay
In short: (§3)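 NCI 60-line panel. Cells were grown in medium with 5% fetal calf serum and 2 mM L-glutamine and preincubated 24 h in plates. Compound in DMSO was added at 10^-4 to 10^-8 M (five 10-fold levels), with continuous exposure for 48 h. Growth was read by SRB protein staining. GI50 is the concentration giving 50% reduction in net protein increase versus control cells.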

SN12C = experiment: Growth inhibition of human SN12C cells after 48 hrs by sulforhodamine B assay
In short: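 Part of the NCI 60-cell-line panel. Cells were grown in 1640 medium with 5% fetal calf serum and 2 mM L-glutamine, then preincubated 24 h before compound was added. Compounds in DMSO were tested at five concentrations (100, 10, 1, 0.1, 0.01 µM) with 48 h continuous exposure. Read-out was SRB protein staining; GI50 is the concentration halving the net protein increase versus control.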

BT-549 [3] = experiment: Growth inhibition of human BT549 cells assessed as cell growth at 10 uM after 48 hrs by sulforhodamine B assay; conditions: BT-549, 48 h, read-out: Activity
MOLT-4 = experiment: Growth inhibition of human MOLT4 cells assessed as cell growth at 10 uM after 48 hrs by sulforhodamine B assay; conditions: MOLT-4, 48 h, read-out: Activity
T47D [4] = experiment: Growth inhibition of human T47D cells assessed as cell growth at 10 uM after 48 hrs by sulforhodamine B assay; conditions: read-out: Activity; in short: as §1
Rattus norvegicus = experiment: Antiinflammatory activity in Wistar rat assessed as inhibition of carrageenan-induced paw edema at 0.05 mmol/kg, po administered 30 mins prior challenge measured after 5 hrs
In short: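 Wistar rats of either sex, 150–175 g, fasted 16 h, 6 per group. Dosed orally at 0.05 mmol/kg, suspended in 1% CMC in water (10 ml/kg). 30 min later, 0.1 ml of 1% carrageenan in saline injected subplantar into the left hind paw. Paw volume read by plethysmometer at 0, 3 and 5 h. % inhibition = (1 − Vt/Vc) × 100 against the vehicle group.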

OVCAR-8 = experiment: Growth inhibition of human OVCAR8 cells after 48 hrs by sulforhodamine B assay; conditions: OVCAR-8, 48 h; in short: as §2
[5] = Growth inhibition of human Hs 578T cells after 48 hrs by sulforhodamine B assay
In short: (§4)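 NCI 60-cell-line panel grown in RPMI-type medium with 5% fetal calf serum and 2 mM L-glutamine. Cells preincubated 24 h, then exposed continuously for 48 h to compound in DMSO at 10^-4 to 10^-8 M (five 10-fold levels). Growth read by SRB protein stain. GI50 is the concentration giving a 50% reduction in net protein increase relative to control cells.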

SNB-19 = experiment: Growth inhibition of human SNB19 cells after 48 hrs by sulforhodamine B assay; conditions: SNB-19, 48 h; in short: as §2
OVCAR-5 = experiment: Growth inhibition of human OVCAR5 cells after 48 hrs by sulforhodamine B assay; conditions: OVCAR-5, 48 h; in short: as §2
NCI-H522 [6] = experiment: Growth inhibition of human NCI-H522 cells after 48 hrs by sulforhodamine B assay; conditions: NCI-H522, 48 h; in short: as §2
TK-10 = experiment: Growth inhibition of human TK10 cells assessed as cell growth at 10 uM after 48 hrs by sulforhodamine B assay; conditions: TK-10, 48 h, read-out: Activity; in short: as §1
SK-MEL-28 = experiment: Growth inhibition of human SK-MEL-28 cells after 48 hrs by sulforhodamine B assay; conditions: SK-MEL-28, 48 h; in short: as §2
CCRF-CEM = experiment: Growth inhibition of human CCRF-CEM cells assessed as cell growth at 10 uM after 48 hrs by sulforhodamine B assay; conditions: read-out: Activity
COLO 205 = experiment: Growth inhibition of human COLO205 cells assessed as cell growth at 10 uM after 48 hrs by sulforhodamine B assay; conditions: COLO 205, 48 h, read-out: Activity
LOX IMVI = experiment: Growth inhibition of human LOXIMVI cells assessed as cell growth at 10 uM after 48 hrs by sulforhodamine B assay; conditions: read-out: Activity
786-0 = experiment: Growth inhibition of human 786-0 cells after 48 hrs by sulforhodamine B assay; conditions: 786-0, 48 h; in short: as §4
NCI-H522 [7] = experiment: Growth inhibition of human NCI-H522 cells assessed as cell growth at 10 uM after 48 hrs by sulforhodamine B assay; conditions: NCI-H522, 48 h, read-out: Activity
SW-620 = experiment: Growth inhibition of human SW620 cells after 48 hrs by sulforhodamine B assay; conditions: SW-620, 48 h; in short: as §3
K562 = experiment: Growth inhibition of human K562 cells assessed as cell growth at 10 uM after 48 hrs by sulforhodamine B assay; conditions: K562, 48 h, read-out: Activity
NCI-H23 [8] = experiment: Growth inhibition of human NCI-H23 cells assessed as cell growth at 10 uM after 48 hrs by sulforhodamine B assay; conditions: NCI-H23, 48 h, read-out: Activity
HCT-116 = experiment: Growth inhibition of human HCT116 cells after 48 hrs by sulforhodamine B assay; conditions: HCT-116, 48 h; in short: as §4
BT-549 [9] = experiment: Growth inhibition of human BT549 cells after 48 hrs by sulforhodamine B assay; conditions: BT-549, 48 h; in short: as §4
MCF7 = experiment: Growth inhibition of human MCF7 cells assessed as cell growth at 10 uM after 48 hrs by sulforhodamine B assay; conditions: MCF7, 48 h, read-out: Activity
[10] = read-out: LC50 (the source's name)

Compound: Cc1cc(O)ccc1C1=NN(c2ccc(S(C)(=O)=O)cc2)C(=O)CC1
- growth at 10 µM (SR): 12.3%
- growth at 10 µM (KM12): 47.6%
- GI50 (NCI-H23 [1]): 38.5 µM
- TGI (NCI-H23 [1]): > 100 µM
- CC50 (NCI-H23 [1]; [10]): > 100 µM
- GI50 (T47D [2]): 20.2 µM
- LC50 (T47D [2]): > 100 µM
- TGI (T47D [2]): > 100 µM
- GI50 (SN12C): 7.18 µM
- LC50 (SN12C): > 100 µM
- TGI (SN12C): > 100 µM
- growth at 10 µM (BT-549 [3]): 58.2%
- growth at 10 µM (MOLT-4): 52.7%
- growth at 10 µM (T47D [4]): 84.8%
- inhibition in vivo at 50 µmol/kg (Rattus norvegicus): 52.6%
- GI50 (OVCAR-8): 12.3 µM
- LC50 (OVCAR-8): > 100 µM
- TGI (OVCAR-8): > 100 µM
- GI50 [5]: 4.15 µM
- LC50 (concentration giving 50% net cell kill) [5]: > 100 µM
- TGI [5]: > 100 µM
- GI50 (SNB-19): 50.4 µM
- TGI (SNB-19): > 100 µM
- CC50 (SNB-19; [10]): > 100 µM
- GI50 (OVCAR-5): 53.8 µM
- TGI (OVCAR-5): > 100 µM
- CC50 (OVCAR-5; [10]): > 100 µM
- GI50 (NCI-H522 [6]): 2.53 µM
- LC50 (concentration killing 50% of starting cells) (NCI-H522 [6]): > 100 µM
- TGI (NCI-H522 [6]): 8.6 µM
- growth at 10 µM (TK-10): 105%
- GI50 (SK-MEL-28): 9.56 µM
- TGI (SK-MEL-28): > 100 µM
- CC50 (SK-MEL-28; [10]): > 100 µM
- growth at 10 µM (CCRF-CEM): 69.7%
- growth at 10 µM (COLO 205): 65.8%
- growth at 10 µM (LOX IMVI): 67.5%
- GI50 (786-0): 92.5 µM
- LC50 (786-0): > 100 µM
- TGI (786-0): > 100 µM
- growth at 10 µM (NCI-H522 [7]): 2.39%
- GI50 (SW-620): 3.32 µM
- TGI (SW-620): > 100 µM
- CC50 (SW-620; [10]): > 100 µM
- growth at 10 µM (K562): 20.6%
- growth at 10 µM (NCI-H23 [8]): 32.9%
- GI50 (HCT-116): 3.78 µM
- LC50 (concentration killing 50% of cells) (HCT-116): > 100 µM
- TGI (HCT-116): > 100 µM
- GI50 (BT-549 [9]): 4.97 µM
- TGI (BT-549 [9]): > 100 µM
- CC50 (BT-549 [9]; [10]): > 100 µM
- growth at 10 µM (MCF7): 82.8%
